{"data": "Assay results from different studies", "target": "Mitogen-activated protein kinase kinase kinase 13 (MAP3K13, Homo sapiens, UniProt O43283)", "Residues used in one study (O43283 1-966)": "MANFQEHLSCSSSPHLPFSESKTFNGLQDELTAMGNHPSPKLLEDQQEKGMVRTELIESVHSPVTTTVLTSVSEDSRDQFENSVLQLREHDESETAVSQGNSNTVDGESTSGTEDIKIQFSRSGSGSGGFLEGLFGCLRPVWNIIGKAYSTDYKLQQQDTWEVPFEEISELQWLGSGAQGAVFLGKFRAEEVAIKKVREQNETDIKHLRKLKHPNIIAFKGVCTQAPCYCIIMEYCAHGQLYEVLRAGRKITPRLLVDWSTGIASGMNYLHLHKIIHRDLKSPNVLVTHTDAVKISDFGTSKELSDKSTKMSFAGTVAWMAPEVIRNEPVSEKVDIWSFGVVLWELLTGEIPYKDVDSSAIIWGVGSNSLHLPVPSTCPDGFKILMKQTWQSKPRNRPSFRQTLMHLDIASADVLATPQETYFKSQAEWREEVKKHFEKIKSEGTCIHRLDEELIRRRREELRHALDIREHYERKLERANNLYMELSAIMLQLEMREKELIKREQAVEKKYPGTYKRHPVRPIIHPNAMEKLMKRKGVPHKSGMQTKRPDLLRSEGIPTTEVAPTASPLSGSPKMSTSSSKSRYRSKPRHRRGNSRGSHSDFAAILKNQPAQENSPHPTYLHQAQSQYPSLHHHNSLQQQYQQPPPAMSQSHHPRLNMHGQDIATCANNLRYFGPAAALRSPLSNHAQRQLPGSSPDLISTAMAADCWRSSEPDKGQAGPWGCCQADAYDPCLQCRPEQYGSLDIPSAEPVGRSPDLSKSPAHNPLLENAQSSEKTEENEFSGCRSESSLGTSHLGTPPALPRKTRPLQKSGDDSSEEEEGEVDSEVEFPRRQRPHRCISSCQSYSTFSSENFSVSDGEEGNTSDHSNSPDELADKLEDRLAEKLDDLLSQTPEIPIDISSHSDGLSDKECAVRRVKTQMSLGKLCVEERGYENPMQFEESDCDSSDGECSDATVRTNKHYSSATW", "note": "Each line is one published result; the experiments were not run side by side."}
{"Structure (SMILES)": "Cc1cnc(Nc2ccc(C(=O)N3CCC(N4CCCC4)CC3)cc2)nc1-c1cc2ccccc2s1", "observed": "binding", "method": "competition with immobilised ligand", "concentration": "1 µM", "remaining binding [%]": 25}
{"Structure (SMILES)": "O=C(NC[C@@H]1[C@H]2CN(C(=O)OCc3cc(C(F)(F)F)cc(C(F)(F)F)c3)C[C@@H]12)c1ccc2[nH]nnc2c1", "observed": "cell-free assay", "method": "competition with immobilised ligand", "concentration": "1 µM", "remaining binding [%]": 86}
{"Structure (SMILES)": "O=C(c1ccc(Nc2ncc(Cl)c(-c3cc4ccccc4s3)n2)cc1)N1CCC(N2CCCC2)CC1", "observed": "binding", "method": "competition with immobilised ligand", "concentration": "1 µM", "remaining binding [%]": 46}
{"Structure (SMILES)": "CNC(=O)[C@@H]1CC[C@@H](n2c(-c3ccc4cnccc4c3)nc3ccc(C(=O)NCc4cccc(C(N)=O)c4)cc32)C1", "observed": "binding", "method": "competition with immobilised ligand", "concentration": "1 µM", "remaining binding [%]": 100}
{"Structure (SMILES)": "COCCOc1nc(-c2ccc(Cl)nc2)nc2c1CN(C(=O)c1ncn3ccccc13)CC2", "observed": "cell-free assay", "method": "competition with immobilised ligand", "concentration": "0.1 µM", "remaining binding [%]": 87}
{"Structure (SMILES)": "CN(C)c1nccc(-c2cnc3ncccn23)n1", "observed": "binding", "concentration": "1 µM", "remaining binding [%]": 76}
{"Structure (SMILES)": "CN1CCN(c2cnc3c(C4CCN(C(=O)c5ccc(OC(F)(F)F)cc5N)CC4)ncnc3c2)CC1", "observed": "cell-free assay", "method": "competition with immobilised ligand", "concentration": "1 µM", "remaining binding [%]": 100}
{"Structure (SMILES)": "CCN1CCN(Cc2ccc(C(=O)Nc3ccc(C)c(Oc4ccc5c(c4)CC(=O)N5)c3)cc2C(F)(F)F)CC1", "observed": "binding", "method": "competition with immobilised ligand", "concentration": "1 µM", "remaining binding [%]": 100}
{"Structure (SMILES)": "Cc1c(C(=O)O)cc(-c2ccc(C3CCNCC3)cc2)c2ccc(-c3ccc(C(F)(F)F)cc3)cc12", "observed": "binding", "method": "competition with immobilised ligand", "concentration": "1 µM", "remaining binding [%]": 100}
{"Structure (SMILES)": "O=C(c1ccc(Nc2nccc(-c3cc4ccccc4s3)n2)cc1)N1CCC(N2CCCC2)CC1", "observed": "binding", "method": "competition with immobilised ligand", "concentration": "1 µM", "remaining binding [%]": 68}
{"Structure (SMILES)": "N[C@@H]1CCN(c2nccc(-c3cnn4ncccc34)n2)C1", "observed": "binding", "concentration": "1 µM", "remaining binding [%]": 100}
{"Structure (SMILES)": "CO[C@@H](C)c1c(Nc2ccc([C@H](N(C)C(=O)C3CCS(=O)(=O)CC3)C(F)(F)F)cc2)cnc2cc(Cl)nn12", "observed": "cell-free assay", "method": "competition with immobilised ligand", "concentration": "1 µM", "remaining binding [%]": 78}
{"Structure (SMILES)": "CC1CCCN1c1nccc(-c2cnn3ncccc23)n1 (centres unmarked)", "observed": "binding", "concentration": "1 µM", "remaining binding [%]": 100}
{"Structure (SMILES)": "FC(F)(F)Oc1cccc(-c2cnc3ccc(-c4ccncc4)nn23)c1", "observed": "cell-free assay", "method": "competition with immobilised ligand", "concentration": "5 µM", "remaining binding [%]": 83}
{"Structure (SMILES)": "COc1ccnn2ncc(-c3ccnc(N(C)C)n3)c12", "observed": "binding", "concentration": "1 µM", "remaining binding [%]": 21}
{"Structure (SMILES)": "O=C(NCC1CCOCC1)c1n[nH]cc1NC(=O)c1c(F)cccc1F", "observed": "binding", "method": "competition with immobilised ligand", "concentration": "1 µM", "remaining binding [%]": 84}
{"Structure (SMILES)": "C[C@@H]1CCN(c2nccc(-c3cnn4ncccc34)n2)C1", "observed": "binding", "concentration": "1 µM", "remaining binding [%]": 71}
{"Structure (SMILES)": "C[C@H](NC(=O)c1cnc2n1[C@](C)(Cc1ccc(C#N)cc1)C(=O)N2c1cc(Cl)c(F)c(Cl)c1)C(=O)NC1(c2ccccn2)CC1", "observed": "cell-free assay", "method": "competition with immobilised ligand", "concentration": "1 µM", "remaining binding [%]": 100}
{"Structure (SMILES)": "Nc1ncc2c(n1)-c1c([nH]c3ccc(C#CC4CC4)cc13)CCCC2", "observed": "binding", "method": "competition with immobilised ligand", "concentration": "1 µM", "remaining binding [%]": 61}
{"Structure (SMILES)": "CN(c1nccc(-c2cnn3ncccc23)n1)C1CC1", "observed": "binding", "concentration": "1 µM", "remaining binding [%]": 18}
